# Measurements from different studies.
# Target: Ribosomal protein S6 kinase beta-1 (RPS6KB1, Homo sapiens, UniProt P23443)
# Effect on: enzyme activity
# Mode: inhibitor
SMILES,test,setting,remaining activity
FC(F)c1nc2ccccc2n1-c1nc(N2CCOCC2)nc(N2CCOCC2)n1,,10 µM,98%
Cc1[nH]c(/C=C2\C(=O)Nc3ccc(F)cc32)c(C)c1C(=O)N[C@H]1CCN(C(=O)N(C)C)C1,,1 µM,52%
Cc1ccc(Nc2nccc(N(C)c3ccc4c(C)n(C)nc4c3)n2)cc1S(N)(=O)=O,,0.5 µM,96%
CCN(CC)CCNC(=O)c1c(C)[nH]c(/C=C2\C(=O)Nc3ccc(F)cc32)c1C,,1 µM,31%
COc1cc(Nc2cnc(C#N)c(O[C@H](C)CN(C)C)n2)ncc1-c1cnn(C)c1,radiometric,10 µM,85%
CCN(CC)c1ccc(C2=NNC(=O)CC2C)cc1[N+](=O)[O-] (stereo not drawn),,10 µM,109%
CC(C)(O)[C@H]1CC[C@H](Nc2ccc3ncc(-c4cccc(C(F)(F)F)c4)n3n2)CC1,,1 µM,96.8%
Cc1sc(C(=O)NC2COC2)cc1-n1cc(NC(=O)Nc2c(F)cccc2Cl)cn1,,10 µM,92.1%
Cc1cnc(NC2CCOCC2)nc1-n1cnc(C(=O)NC(CN)c2cc(F)cc(Cl)c2)c1 (stereo not drawn),radiometric,1 µM,71%
O=C(Nc1cnn(-c2csc(C(=O)NC3COC3)c2)c1)Nc1ccccc1Cl,,5 µM,92.1%
CC(C)(C)c1nc(-c2cccc(NS(=O)(=O)c3c(F)cccc3F)c2F)c(-c2ccnc(N)n2)s1,radiometric,1 µM,75%
CC(C)(C)C(=O)c1sc(NC2CCCCC2)nc1N,,10 µM,86%
